Experiments:
[1] = Stability in aqueous 25 mM phosphate buffer at pH 7.3 assessed as hydrolysis half life; type: physicochemical
Outline: (§1)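 Chemical stability in aqueous 25 mM phosphate buffer at pH 7.3 or 7.6. Triester cleavage followed by HPLC; half-life refers to disappearance of the intact triester.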

[2] = Cytostatic activity against human wild type CEM/0 cellss; type: cell-based, CCRF-CEM; conditions: wild-type CEM/0 cells
Outline: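 Cytostatic activity on T-lymphocyte CEM cultures, reported as the 50% cytostatic concentration.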

[3] = system: Human immunodeficiency virus 2; test: Antiviral activity against HIV2 in human wild type CEM/0 cellss; type: functional, organism-based; conditions: Human immunodeficiency virus 2, CCRF-CEM
Outline: (§2)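 Anti-HIV assay in T-lymphocytes: wild-type CEM/0 cells infected with HIV-1 or HIV-2, and thymidine kinase-deficient CEM/TK⁻ cells infected with HIV-2. Cells grown in RPMI-1640 with 10% heat-inactivated fetal calf serum. Read-out is the 50% effective concentration, given as the mean of two to three independent experiments.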

[4] = system: Human immunodeficiency virus 2; test: Antiviral activity against HIV2 in thymidine kinase deficient human CEM/TK- cellss; type: functional, organism-based; conditions: Human immunodeficiency virus 2, CEM-TK(-); outline: as §2
[5] = system: Human immunodeficiency virus 1; test: Antiviral activity against HIV1 in human wild type CEM/0 cellss; type: functional, organism-based; conditions: Human immunodeficiency virus 1, CCRF-CEM; outline: as §2
[6] = Stability in aqueous 25 mM phosphate buffer at pH 7.6 assessed as hydrolysis half life; type: physicochemical; outline: as §1
[7] = Stability in RPMI-1640 medium containing 10% heat inactivated fetal calf serum at pH 7.6 assessed as hydrolysis half life; type: physicochemical; conditions: cattle, RPMI-1640 medium with 10% heat-inactivated fetal calf serum
Outline: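 Stability in RPMI-1640 culture medium with 10% fetal calf serum heat-inactivated for 30 min at 56 °C (pH 7.6). Handled like the cell-extract incubations, with medium in place of extract; triester half-life and formyl-product formation followed by HPLC.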

[8] = Stability in human CEM cells extracts at pH 6.9 assessed as hydrolysis half life; type: ADME, CCRF-CEM; conditions: CEM cell extracts
Outline: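 Enzymatic stability assay: triesters incubated in CEM cell extracts (pH 6.9) over varied incubation times. Acetic acid was not used to stop the reaction for acid-sensitive compounds. Samples analysed by HPLC to give the half-life of triester cleavage.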

[9] = system: Human immunodeficiency virus; test: Antiviral activity against HIV; type: functional, organism-based; conditions: Human immunodeficiency virus 1; outline: as §2

Compound | half-life [1] [h] | CC50 [2] [µM] | EC50 [3] [µM] | EC50 [4] [µM] | EC50 [5] [µM] | half-life [6] [h] | half-life [7] [h] | half-life [8] [h] | EC50 [9] [µM]
Cc1cn([C@H]2C=C[C@@H](COP3(=O)OCc4cc(C(C)(C)C)ccc4O3)O2)c(=O)[nH]c1=O (stereo not given in full) | 7.2 |  |  |  |  |  |  |  | 
Cc1cn([C@H]2C=C[C@@H](CO)O2)c(=O)[nH]c1=O [STAVUDINE] |  | 182 | 1.9 | 62 | 0.86 |  |  |  | 
Cc1cn([C@H]2C=C[C@@H](COP3(=O)OCc4cc(C=O)cc(C(C)(C)C)c4O3)O2)c(=O)[nH]c1=O (stereo not given in full) | 1 | 33 | 1 | 15 | 0.39 | 1.1 | 1.5 |  | 
CC(=O)OC(OC(C)=O)c1cc(C)cc2c1OP(=O)(OC[C@@H]1C=C[C@H](n3cc(C)c(=O)[nH]c3=O)O1)OC2 (stereo not given in full) | 3.2 | 19 | 1 | 6.5 | 0.52 | 1.1 | 1.5 | 0.25 | 
CC(=O)OC(OC(C)=O)c1cc(C)c2c(c1)COP(=O)(OC[C@@H]1C=C[C@H](n3cc(C)c(=O)[nH]c3=O)O1)O2 (stereo not given in full) |  | 44 | 0.7 | 6.3 | 0.5 | 1.9 | 1.5 |  | 
Cc1cc(C=O)c2c(c1)COP(=O)(OC[C@@H]1C=C[C@H](n3cc(C)c(=O)[nH]c3=O)O1)O2 (stereo not given in full) | 0.25 | 29 | 1.4 | 29 | 3.6 | 0.3 | 0.3 |  | 
CC(=O)OC(OC(C)=O)c1cc2c(c(C(C)(C)C)c1)O[P@@](=O)(OC[C@@H]1C=C[C@H](n3cc(C)c(=O)[nH]c3=O)O1)OC2 | 8.3 | 51 | 0.84 | 3.9 | 1.1 | 2.4 | 2.8 | 0.15 | 
Cc1cccc2c1OP(=O)(OC[C@@H]1C=C[C@H](n3cc(C)c(=O)[nH]c3=O)O1)OC2 (stereo not given in full) |  |  |  |  |  |  |  |  | 0.1
Cc1cn([C@H]2C=C[C@@H](CO[P@@]3(=O)OCc4cc(C(OC(=O)C(C)C)OC(=O)C(C)C)cc(C(C)(C)C)c4O3)O2)c(=O)[nH]c1=O | 3.8 | 40 | 1.9 | 3.6 | 0.89 | 2.9 | 4.5 | 0.8 | 
Cc1cn([C@H]2C=C[C@@H](COP3(=O)OCc4cc(C(C)(C)C)cc(C=O)c4O3)O2)c(=O)[nH]c1=O (stereo not given in full) | 0.25 | 8.8 | 1 | 5.1 | 0.99 | 0.1 | 0.3 |  | 
CC(=O)OC(OC(C)=O)c1cc2c(c(C(C)(C)C)c1)OP(=O)(OC[C@@H]1C=C[C@H](n3cc(C)c(=O)[nH]c3=O)O1)OC2 (stereo not given in full) | 7.9 | 19 | 0.8 | 0.78 | 0.65 | 2.6 | 2.8 | 0.15 | 
Cc1cn([C@H]2C=C[C@@H](CO[P@]3(=O)OCc4cc(C(OC(=O)C(C)C)OC(=O)C(C)C)cc(C(C)(C)C)c4O3)O2)c(=O)[nH]c1=O | 3.3 | 14 | 0.85 | 1.4 | 0.72 | 2.5 | 5.7 | 1 | 
Cc1cc(C=O)cc2c1OP(=O)(OC[C@@H]1C=C[C@H](n3cc(C)c(=O)[nH]c3=O)O1)OC2 (stereo not given in full) |  | 82 | 1.27 | 4.5 | 0.45 | 0.35 | 0.7 |  | 
Cc1cn([C@H]2C=C[C@@H](COP3(=O)OCc4cc(C(OC(=O)C(C)C)OC(=O)C(C)C)cc(C(C)(C)C)c4O3)O2)c(=O)[nH]c1=O (stereo not given in full) | 3.5 | 20 | 2 | 2.4 | 0.53 | 2.7 | 5.9 | 1 | 
CC(=O)OC(OC(C)=O)c1cc(C(C)(C)C)cc2c1OP(=O)(OC[C@@H]1C=C[C@H](n3cc(C)c(=O)[nH]c3=O)O1)OC2 (stereo not given in full) | 3.7 | 7.9 | 1 | 7.3 | 0.72 | 1.2 | 1.9 | < 0.1 | 
CC(=O)OC(OC(C)=O)c1cc2c(c(C(C)(C)C)c1)O[P@](=O)(OC[C@@H]1C=C[C@H](n3cc(C)c(=O)[nH]c3=O)O1)OC2 | 7.9 | 17 | 0.75 | 0.29 | 0.54 | 2.7 | 2.9 | 0.3 | 
Cc1cc(C(OC(=O)C(C)C)OC(=O)C(C)C)cc2c1OP(=O)(OC[C@@H]1C=C[C@H](n3cc(C)c(=O)[nH]c3=O)O1)OC2 (stereo not given in full) | 1.3 | 20 | 0.95 | > 10 | 1.6 | 1.1 | 1.6 | 0.5 | 
Cc1cn([C@H]2C=C[C@@H](CO[P@@]3(=O)OCc4cc(C=O)cc(C(C)(C)C)c4O3)O2)c(=O)[nH]c1=O | 1 | 41 | 1.4 | 10 | 0.81 | 0.3 | 1.6 |  | 
Cc1cn([C@H]2C=C[C@@H](CO[P@]3(=O)OCc4cc(C=O)cc(C(C)(C)C)c4O3)O2)c(=O)[nH]c1=O | 1.3 | 27 | 0.69 | 2.6 | 0.16 | 1.3 | 1.7 |  | 

Source: ChEMBL document CHEMBL1142496, “Studies on enzyme-cleavable dialkoxymethyl-cyclosaligenyl-2',3'-dideoxy-2',3'-didehydrothymidine monophosphates” (J Med Chem, 2008)
